Data taken from ChEMBL document CHEMBL1128459, “Characterization of potent and selective antagonists at postsynaptic 5-HT1A receptors in a series of N4-substituted arylpiperazines” (J Med Chem, 1995).

How the values were obtained:
Rattus norvegicus [1] = test: Compound after subcutaneous administration was evaluated for antagonist activity against hypothermia induced by 8-hydroxy -DPAT in rat; type: functional; settings: sc, read-out: ID50 (the source's name)
Method in brief: (§1)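 Male Wistar rats (200-220 g) had rectal temperature taken, then received the test drug sc in distilled water (1.0 mL/kg). After 30 min they got 8-OH-DPAT 0.16 mg/kg sc, and temperature was remeasured 30 min later. Change from basal was scored.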

Rattus norvegicus [2] = organism: Rattus norvegicus; test: Maximum agonist effect (% effect) expressed relative to 8-hydroxy-DPAT (100%); type: functional
Method in brief: (§2)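 In the rat rectal-temperature model (sc dosing, 8-OH-DPAT 0.16 mg/kg sc for antagonism), the maximal percentage of induced hypothermia (agonist) and of block of 8-OH-DPAT hypothermia (antagonist) was recorded. Each value is given with the dose at which it was reached.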

Rattus norvegicus [3] = test: Minimum effective agonist dose administered subcutaneously; type: functional; settings: sc, read-out: MED
Method in brief: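 Male Wistar rats (200-220 g) were given the test drug alone sc in water (1.0 mL/kg), with vehicle reinjected at 30 min. Rectal temperature change from basal was measured 60 min after the first injection. MED for hypothermia was set against vehicle by ANOVA with Dunnett's test, P < 0.05.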

[4] = biological target: T1, 5-hydroxytryptamine receptor 1A (Rattus norvegicus, UniProt P19327); test: Binding affinity at 5-hydroxytryptamine 1A receptor
T1 sequence (P19327 whole entry): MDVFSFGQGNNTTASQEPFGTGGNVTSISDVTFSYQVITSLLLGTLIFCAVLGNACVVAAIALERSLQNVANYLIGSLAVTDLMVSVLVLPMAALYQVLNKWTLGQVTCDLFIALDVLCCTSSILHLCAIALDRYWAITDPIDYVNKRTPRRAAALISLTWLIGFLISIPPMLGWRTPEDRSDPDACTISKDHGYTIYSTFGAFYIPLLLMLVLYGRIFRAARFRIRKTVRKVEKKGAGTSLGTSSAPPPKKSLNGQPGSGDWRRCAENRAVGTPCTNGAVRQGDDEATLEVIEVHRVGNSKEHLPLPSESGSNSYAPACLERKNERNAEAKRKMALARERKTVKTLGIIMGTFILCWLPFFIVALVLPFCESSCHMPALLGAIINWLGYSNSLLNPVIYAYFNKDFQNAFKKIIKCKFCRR
Method in brief: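 Rat hippocampal membranes (1/100 wt/vol) in 50 mM Tris pH 7.7 with 4 mM CaCl2, 0.1% ascorbic acid and pargyline. Membranes were spun at 25000g, preincubated 30 min at 37 °C and respun, then incubated with 0.4 nM [3H]-8-OH-DPAT for 30 min at 25 °C. 5-HT defined nonspecific binding, and samples were filtered on PEI-soaked GF/B. IC50 came from regression; pKi = −log[IC50/(1+[L]/Kd)].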

Rattus norvegicus [5] = test: Minimum effective antagonist dose administered subcutaneously; type: functional; settings: sc, read-out: MED; method in brief: as §1
[6] = biological target: 5-hydroxytryptamine receptor 1B (Rattus norvegicus, UniProt P28564); test: Binding affinity at 5-hydroxytryptamine 1B receptor
Method in brief: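 Rat frontal cortex membranes (1/40 wt/vol) were homogenized in 50 mM Tris pH 7.7 with pargyline, 4 mM CaCl2 and 0.1% ascorbic acid, then preincubated for 30 min at 37 °C. Labelled with 2.0 nM [3H]-5-HT, with 100 nM 8-OH-DPAT and 100 nM mesulergine masking 5-HT1A/5-HT2A sites; 5-CT defined nonspecific binding.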

Rattus norvegicus [7] = organism: Rattus norvegicus; test: Maximum antagonist effect (% effect) expressed relative to 8-hydroxy-DPAT (100%); type: functional; method in brief: as §2
[8] = Ratio of MED (agonist) to that of MED (antagonist) values.; type: functional
Method in brief: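 The MED for inducing hypothermia alone was divided by the MED for blocking 8-OH-DPAT (0.16 mg/kg sc) hypothermia. Both MEDs came from sc dosing in male Wistar rats and were tested against vehicle by ANOVA with Dunnett's test, P < 0.05.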

[9] = biological target: D(2) dopamine receptor (Rattus norvegicus) (UniProt P61169)
D(2) dopamine receptor = D(2) dopamine receptor (Rattus norvegicus, UniProt P61169); test: In vitro binding affinity towards Dopamine receptor D2 in rat striatum was determined using [3H]-spiperone as radioligand; type: tissue-based
Method in brief: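 Rat striatal membranes (1/300 wt/vol), no preincubation, in 50 mM Tris pH 7.4 with CaCl2, ascorbic acid, 5 mM KCl, 1 mM MgCl2 and 120 mM NaCl. Ligand 0.2 nM [3H]spiperone, with 100 nM ketanserin masking 5-HT2A sites; raclopride defined nonspecific binding. Incubation 30 min at 37 °C, then filtration. pKi derived from regression-based IC50.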

Chain of 5-hydroxytryptamine receptor 1B (P28564 whole entry): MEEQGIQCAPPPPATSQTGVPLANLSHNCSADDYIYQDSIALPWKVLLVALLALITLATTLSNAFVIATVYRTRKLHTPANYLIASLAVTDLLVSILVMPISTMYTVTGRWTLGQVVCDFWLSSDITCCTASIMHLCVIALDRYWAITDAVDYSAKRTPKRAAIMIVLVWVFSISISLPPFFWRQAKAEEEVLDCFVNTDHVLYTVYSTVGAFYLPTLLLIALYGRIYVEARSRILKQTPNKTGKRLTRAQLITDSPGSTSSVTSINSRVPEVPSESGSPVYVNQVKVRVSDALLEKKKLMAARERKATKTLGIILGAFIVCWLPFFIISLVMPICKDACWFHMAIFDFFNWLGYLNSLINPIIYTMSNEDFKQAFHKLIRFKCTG
Chain of D(2) dopamine receptor (Rattus norvegicus) (P61169 whole entry): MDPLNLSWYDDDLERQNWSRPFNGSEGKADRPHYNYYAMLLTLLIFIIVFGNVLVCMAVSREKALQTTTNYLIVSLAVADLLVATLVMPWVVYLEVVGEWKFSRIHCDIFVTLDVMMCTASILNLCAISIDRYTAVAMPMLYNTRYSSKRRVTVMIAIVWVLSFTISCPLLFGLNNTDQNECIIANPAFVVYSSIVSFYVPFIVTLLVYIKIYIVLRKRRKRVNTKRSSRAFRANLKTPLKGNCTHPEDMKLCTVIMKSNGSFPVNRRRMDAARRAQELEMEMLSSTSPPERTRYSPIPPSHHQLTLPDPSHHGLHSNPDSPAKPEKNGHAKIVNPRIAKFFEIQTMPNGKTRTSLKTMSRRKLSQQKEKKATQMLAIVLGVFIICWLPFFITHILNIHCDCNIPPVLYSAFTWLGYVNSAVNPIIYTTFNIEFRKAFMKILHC
Chain of D(2) dopamine receptor (P61169 whole entry): as above

| Structure (SMILES) | ED50 (Rattus norvegicus [1]) [mg/kg] | Max effect (Rattus norvegicus [2]) [%] | minimal effective dose (Rattus norvegicus [3]) [mg/kg] | Ki [4] [nM] | minimal effective dose (Rattus norvegicus [5]) [mg/kg] | Ki [6] [nM] | Max effect (Rattus norvegicus [7]) [%] | Ratio [8] | ID50 [9] [mg/kg] | Ki (D(2) dopamine receptor) [nM] |
| --- | --- | --- | --- | --- | --- | --- | --- | --- | --- | --- |
| C1=C(CCN2CCN(c3cccc4c3OCCO4)CC2)Cc2ccccc21 | 0.36 | 76 | 10 | 0.537 | 0.31 | 933 | 81 | 32.2 | – | – |
| c1ccc2c(c1)CCCCC2CCN1CCN(c2cccc3c2OCCO3)CC1 (stereo not given) | 4.26 | 9 | > 10 | 6.61 | 5 | 776 | 96 | > 2 | > 10 | – |
| COc1ccc2c(c1)C(CCN1CCN(c3cccc4c3OCCO4)CC1)C2 (stereo not given) | 0.48 | 35 | 10 | 1.26 | 0.63 | 316 | 95 | 15.8 | > 40 | – |
| c1ccc2c(c1)CCC2CCCN1CCN(c2cccc3c2OCCO3)CC1 (stereo not given) | 0.29 | 100 | 10 | 0.617 | 0.16 | 204 | 81 | 62.5 | > 40 | – |
| C1=C(CCN2CCN(c3cccc4c3OCCO4)CC2)c2ccccc2CCC1 | 5.02 | 33 | > 40 | 3.16 | 2.5 | 380 | 55 | > 16 | 40 | – |
| COc1cc2c(cc1OC)C(CCN1CCN(c3cccc4c3OCCO4)CC1)C2 (stereo not given) | 1.41 | 4 | > 40 | 3.16 | 1.25 | 794 | 96 | > 32 | > 40 | – |
| c1ccc2c(c1)CC2CCN1CCN(c2cccc3c2OCCCO3)CC1 (stereo not given) | 2.68 | 31 | 40 | 1.15 | 1.25 | 562 | 72 | 32 | 30 | – |
| C1=C(CCN2CCN(c3cccc4c3OCCO4)CC2)c2ccccc2CC1 | 0.4 | 14 | > 40 | 2 | 0.63 | 229 | 100 | > 63.5 | > 40 | – |
| c1ccc2c(c1)CC(CN1CCN(c3cccc4c3OCCO4)CC1)C2 | 0.55 | 0 | > 10 | 2.82 | 0.63 | 490 | 87 | > 15.8 | > 40 | – |
| c1cc2c(c(N3CCNCC3)c1)OCCO2 [ELTOPRAZINE] | > 40 | 100 | 2.5 | – | > 40 | – | 0 | < 0.06 | – | – |
| c1ccc2c(c1)CC(CCN1CCN(c3cccc4c3OCCO4)CC1)C2 | 0.27 | 50 | 10 | – | 0.16 | 692 | 100 | 62.5 | 5.9 | – |
| C1=C(CCN2CCN(c3cccc4c3OCCO4)CC2)c2ccccc2C1 | 0.45 | 21 | > 2.5 | 0.794 | 0.63 | 251 | 94 | > 4 | > 40 | – |
| COc1ccccc1N1CCN(CCN2C(=O)CC3(CCCC3)CC2=O)CC1 [BMY-7378] | 1.6 | 53 | 2.5 | – | 1.25 | > 10000 | 64 | – | 0.65 | 17.4 |
| Clc1cccc2c1CC2CCCN1CCN(c2cccc3c2OCCO3)CC1 (stereo not given) | 3.09 | 15 | > 10 | 3.72 | 0.63 | 1100 | 60 | > 15.8 | 40 | – |
| c1ccc2c(c1)CC2CN1CCN(c2cccc3c2OCCO3)CC1 (stereo not given) | 0.67 | 100 | 10 | 1.78 | 0.63 | 214 | 85 | 15.8 | > 40 | – |
| c1ccc2c(c1)CC2CCCN1CCN(c2cccc3c2OCCO3)CC1 (stereo not given) | 0.18 | 100 | 10 | 0.447 | 0.16 | 646 | 75 | 62.5 | 1.7 | – |
| c1ccc2c(c1)CC2CN1CCN(c2cccc3c2OCCCO3)CC1 (stereo not given) | 0.32 | 76 | > 10 | 7.94 | 0.63 | – | 91 | > 15.8 | > 40 | – |
| c1ccc2c(c1)CC2CCCN1CCN(c2cccc3c2OCCCO3)CC1 (stereo not given) | 0.27 | 21 | > 2.5 | 0.794 | 0.16 | 617 | 85 | > 15.6 | – | – |
| Fc1cccc2c1CC2CN1CCN(c2cccc3c2OCCO3)CC1 (stereo not given) | 2.51 | 19 | > 10 | 1.78 | 0.63 | 316 | 61 | > 15.8 | > 40 | – |
| c1ccc2c(c1)CCCC2CCN1CCN(c2cccc3c2OCCO3)CC1 (stereo not given) | 0.4 | 8 | > 2.5 | 2.75 | 0.16 | 708 | 70 | > 15.6 | 40 | – |
| c1ccc2c(c1)CC2CN1CCN(c2cccc3ccoc23)CC1 (stereo not given) | 1.12 | 15 | > 10 | 7.94 | 2.5 | 912 | 96 | > 4 | – | – |
| c1ccc2c(c1)CC(CCCN1CCN(c3cccc4c3OCCO4)CC1)C2 | 0.47 | 40 | 40 | 1.26 | 0.63 | 1860 | 70 | 63.5 | > 40 | – |
| COc1cc2nc(N3CCN(C(=O)c4ccco4)CC3)nc(N)c2cc1OC | – | – | – | – | – | – | – | – | > 10 | – |
